# MrgX1 antag: blocks BAM8-22 activation of human MrgX1 receptor | B-score at 10 µM | AID 588676 | Q96LB2 | actives 1.3% (n = 310,000) | MRGX1-HEK293 calcium flux, Fluo-4, BAM8-22 antagonism; active compounds read low;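 active means calcium-response B-score plate-corrected more than 3 library SD below zero, starting fluorescence within 5 deviations, no agonist response on first addition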;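 further: peak minus trough fluorescence over baseline after final BAM8-22 challenge near maximal dose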
# Target sequence (Q96LB2 whole entry, looked up): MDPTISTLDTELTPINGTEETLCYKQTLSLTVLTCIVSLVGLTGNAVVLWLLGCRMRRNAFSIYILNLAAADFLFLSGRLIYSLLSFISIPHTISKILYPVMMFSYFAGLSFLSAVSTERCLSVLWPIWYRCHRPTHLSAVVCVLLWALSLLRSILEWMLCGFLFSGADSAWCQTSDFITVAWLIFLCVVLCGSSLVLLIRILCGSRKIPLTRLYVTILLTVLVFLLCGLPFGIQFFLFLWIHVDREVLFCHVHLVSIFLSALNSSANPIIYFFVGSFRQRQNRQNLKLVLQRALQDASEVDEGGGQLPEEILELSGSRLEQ
# RGS4 pot: RGS4 potentiation or activation; HEK293 M3R/inducible RGS4, carbachol calcium flux Fluo4; active compounds read low; B-score at 10 µM; actives 0.92% (n = 310,000);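 active means B-score of the integrated calcium signal more than 4 SD below the library mean, with starting fluorescence not abnormally high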;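 further: negative B-score means reduced calcium response which marks RGS4 activation or potentiation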
#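 Reagent: ECmax carbachol challenge; Test system: M3R-expressing HEK293 line, RGS4 induced by doxycycline; Schedule: overnight RGS4 induction, 30 min dye load 37 °C, 20 min compound RT; Detection: calcium dye Fluo4 fluorescence; Read-out: Agonist-evoked peak-minus-minimum fluorescence over baseline, integrated ratio, B score.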
# MrgX1 allo act: allosterically activates human MrgX1 receptor signaling | Q96LB2 | MrgX1-HEK293, Fluo-4 calcium flux, FDSS; active compounds read high | B-score at 10 µM | actives 0.63% (n = 310,000);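 active means plate-corrected calcium response at least 3 library SD above typical, normal starting fluorescence, not activating the receptor alone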;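 further: compound read alongside a low EC10 to EC30 dose of BAM8-22 agonist; peak minus trough fluorescence over baseline measured at the second addition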
# MrgX1 ag: human MrgX1 receptor agonism, primary screen. MrgX1-HEK293 cells, Fluo-4 calcium fluorescence, agonist mode; active compounds read high. B-score at 10 µM. actives 0.44% (n = 310,000);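 active means calcium response B-score plate-corrected fluorescence ratio at least 3 library SD, with starting fluorescence B-score inside 5 SD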
#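 Test system: Stable human MrgX1 HEK293 cell line | Schedule: Overnight plating before 1 h dye loading | Read-out basis: Baseline-normalised fluorescence change ratio, B-scored | Detection: Kinetic calcium dye fluorescence, Fluo-4 NW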
# RGS4 block: inhibitors of human RGS4. P49798. HEK293 M3R/RGS4 inducible, Fluo-4 calcium flux; active compounds read high; triggered by carbachol at its EC20. B-score at 10 µM. actives 0.45% (n = 310,000);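 active means B-score, a plate-corrected calcium signal, over three deviations above library mean, with baseline fluorescence within five deviations of library mean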;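 further: RGS4 expression induced by doxycycline in cells with stable M3 receptor; B-score is computed from the integrated fluorescence ratio over baseline after carbachol; higher B-score means a larger calcium signal and so more RGS4 inhibition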
# Target sequence (P49798 whole entry, looked up): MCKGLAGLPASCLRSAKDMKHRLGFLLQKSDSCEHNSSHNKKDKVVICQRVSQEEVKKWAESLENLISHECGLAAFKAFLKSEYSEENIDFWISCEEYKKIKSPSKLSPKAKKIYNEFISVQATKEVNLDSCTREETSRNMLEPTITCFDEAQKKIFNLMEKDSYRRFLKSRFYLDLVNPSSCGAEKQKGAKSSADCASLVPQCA
# MrgX1 ant reconf: confirmation of human MrgX1 receptor antagonists; actives 19% (n = 2,300); shares compounds with MrgX1 antag; remaining BAM8-22 calcium response % of control (active compounds read low), % at 10 µM; MrgX1-HEK293, BAM8-22 calcium flux, Fluo-4; active compounds read low;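 active means remaining agonist calcium response no higher than 100% minus 3 SD of agonist-only control wells, with starting fluorescence near control levels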;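 further: agonist BAM8-22 given at a near maximal EC90 to ECmax level; peak minus minimum fluorescence divided by baseline after agonist addition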
# HEK293 Ca flux: counter-screen for MrgX1 antagonists: effect in parental HEK293 cells. Fluo-4 calcium fluorescence, FDSS. shares compounds with MrgX1 antag. fluorescence ratio F(max-min)/F0 at 10 µM. AID 624111. actives 2% (n = 4,000);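 active means duplicate-averaged calcium fluorescence ratio at least three times the standard deviation of buffer wells, a nonspecific response in parental cells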
# HEK293 Ca counter: activity in parental HEK293 cells without MrgX1. parental HEK293 calcium flux, Fluo-4 fluorescence ratio; active compounds read high. shares compounds with MrgX1 antag. fluorescence ratio F(max-min)/F0 at 10 µM. actives 0.4% (n = 4,000). AID 624114;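 active means calcium fluorescence ratio, averaged over duplicates, at least 3 SD of the buffer-well ratio, meaning a nonspecific response in receptor-free cells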;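 further: untransfected parental HEK293 lacking MrgX1 used as counterscreen for MrgX1 allosteric activators; fluorescence change taken during the second addition on a kinetic imager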
# HEK293 Ca cntr2: counter-screen for MrgX1 activators: effect in parental HEK293 cells. shares compounds with MrgX1 antag. Fluo-4 calcium fluorescence (FDSS); active compounds read high. fluorescence ratio F(max-min)/F0 at 10 µM. actives 8.7% (n = 4,000). AID 624115;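 active means calcium fluorescence ratio at least three times the spread of buffer wells, meaning a non-specific response in parental cells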
# * hit, by the source's call; i = inactive; x = no result shown. Hits are enriched below; roughly 3.5% of the tested compounds scored in any of these assays.
SMILES,MrgX1 antag,RGS4 pot,MrgX1 allo act,MrgX1 ag,RGS4 block,MrgX1 ant reconf,HEK293 Ca flux,HEK293 Ca counter,HEK293 Ca cntr2
c1ccc(Nc2ccc3c4c(cccc24)CC3)cc1,i,i,i,i,i,x,x,x,x
O=c1c(-c2ccccc2)c(-c2ccccc2)oc2cc(O)cc(O)c12,i,i,i,i,i,x,x,x,x
O=C(O)c1ccc(Br)c(S(=O)(=O)N2CCCC2)c1,-5.6*,i,i,i,i,i,i,i,i
CC(Oc1ccccc1Cl)c1nnc(N)s1 (centres undefined),-7.8*,i,i,i,i,i,i,i,i
N=c1n(Cc2ccccc2)c2ccccc2n1CC(O)c1ccccc1 (centres undefined),-5.6*,i,i,i,i,i,i,i,i
COCCCn1c(O)c(/C=C2\N=C(C#N)C(=Nc3ccc(C)cc3)O2)sc1=S,-11*,i,i,i,i,i,i,i,i
Cc1ccc(/C=C/C2=NN(Cc3ccccc3)C(=O)CC2)cc1,i,i,i,i,i,x,x,x,x
O=C(Nc1nc(-c2cccc([N+](=O)[O-])c2)cs1)C(c1ccccc1)c1ccccc1,i,i,i,i,i,x,x,x,x
CCOC(=O)c1cccc(NC(=O)CSc2nc(N)cc(N)n2)c1,-7.7*,i,i,i,i,i,i,i,i
CCCCCCC(=O)NC(Nc1ccc(S(N)(=O)=O)cc1)C(Cl)(Cl)Cl (centres undefined),i,i,i,i,i,x,x,x,x
COc1ccccc1-n1c(CNC(=O)c2ccc(S(=O)(=O)N3CCCCC3)cc2)n[nH]c1=S,i,i,i,i,i,x,x,x,x
O=C(NCCC1=CCCCC1)c1ccc(F)cc1,-6.2*,i,i,i,i,i,i,i,i
CC1CCCN(C(=O)C2c3ccccc3C(=O)N3CCc4ccccc4C23)C1 (centres undefined),-5.5*,i,i,i,i,i,i,i,i
CC(=O)N1CN(CCCn2ccnc2)Cc2c1sc1c2CCCC1,-5.8*,i,i,i,i,i,i,i,i
CCOC(=O)c1sc(NC(=O)Nc2cccc(Cl)c2)cc1C,-6.1*,i,i,i,i,57%*,i,i,i
Nc1c(C(=O)NCc2ccco2)c2nc3ccccc3nc2n1CCc1ccccc1F,-7.5*,i,i,i,i,i,i,i,i
CC(=O)Nc1ccc2c(c1)CCCC2=O,-4.6*,i,i,i,i,77%*,i,i,i
Cc1cc(=O)[nH]c(SCCOc2ccc(OC(C)C)cc2)n1,-6.7*,i,i,i,i,i,i,i,i
O=S(=O)(NCCc1csc(-c2cccnc2)n1)c1ccc(Cl)s1,-4.9*,i,i,i,i,79%*,i,i,i
Cc1ccc(C(=O)NC(=S)NNC(=O)c2ccccc2O)cc1,i,i,i,i,i,x,x,x,x
CCCn1c(=O)c2c(nc3n2CCCN3CCc2ccc(OC)c(OC)c2)n(C)c1=O,-4.8*,i,i,i,i,i,i,i,i
COc1ccc(C2NC(C(=O)O)Cc3c2[nH]c2ccccc32)cc1OC (centres undefined),-6.7*,i,i,i,i,i,i,i,i
CC1=C(C(N)=O)C(c2cccc(O)c2)n2nc(CCCO)nc2N1 (centres undefined),-4.7*,i,i,i,i,i,i,i,i
Oc1ccc(C=Nc2ccc(N3CCOCC3)cc2)c(O)c1,i,i,i,i,i,x,x,x,x
COc1ccc(-n2c3c(cc(C(=O)N4CCC(C)CC4)c2=O)C(=O)CC(C)(C)C3)cc1,i,i,i,i,i,x,x,x,x
SMILES,MrgX1 antag,RGS4 pot,MrgX1 allo act,MrgX1 ag,RGS4 block,MrgX1 ant reconf,HEK293 Ca flux,HEK293 Ca counter,HEK293 Ca cntr2
Cc1ccc(-c2nc(NC(=O)c3ccc(S(=O)(=O)N(CCC#N)CCC#N)cc3)sc2-c2ccccc2)cc1,i,i,i,i,i,x,x,x,x
CCN(CC)CCn1c(SCC(=O)Nc2cccc(OC)c2)nc2c(sc3ccccc32)c1=O,i,i,i,i,i,x,x,x,x
O=C(Cn1cc2c(n1)CCCC2)N1CCc2ccccc21,-7.1*,i,i,i,i,i,i,i,i
O=C(Oc1ccc(Cl)c2cccnc12)N1CCCCC1,-5.5*,i,i,i,i,i,i,i,i
CC(=O)Nc1ccc(S(=O)(=O)Nc2nc3ccccc3nc2Nc2ccc(N)cc2)cc1,-6.2*,i,i,i,i,75%*,i,i,i
CC(C)N(CC#CCC1(O)c2ccccc2-c2ccccc21)CCO,-6*,i,i,i,i,i,i,i,i
O=C(NCN1C(=O)C2C3C=CC(C3)C2C1=O)Nc1nncs1 (centres undefined),-4.6*,i,i,i,i,85%*,i,i,i
COc1ccccc1N(CC(=O)NCCSCc1ccccc1)S(C)(=O)=O,i,i,i,i,i,x,x,x,x
O=C(NC1CCCC1)C1CC(O)CN1C(=O)Nc1ccccc1 (centres undefined),i,i,i,i,i,x,x,x,x
CC(C)(C)N=C1NC(=NC(C)(C)C)c2ccccc21,-5*,i,i,i,i,i,i,i,51*
Cc1nc(-c2nc(-c3c(C(=O)NNC(=O)c4ccc(Cl)cc4)noc3C)cs2)cs1,i,i,i,i,i,x,x,x,x
CC(C)(C)N(Cc1nc(-c2ccccc2)no1)C(=O)c1ccc2c(c1)OCO2,i,i,i,i,i,x,x,x,x
CC1CCc2c(C(=O)NCc3ccccn3)csc2C1 (centres undefined),i,i,i,i,i,x,x,x,x
COc1ccc(CCN(C(=O)c2cccc(F)c2)C2CC(=O)N(c3ccccc3)C2=O)cc1 (centres undefined),i,i,i,i,i,x,x,x,x
Cc1ccc(CNC(=S)NC2CCC(C(C)(C)C)CC2)cc1 (centres undefined),-6.3*,i,i,i,i,63%*,i,i,i
CSc1ncccc1C(=O)Nc1nnc(C2CC2)s1,-4.6*,i,i,i,i,i,i,i,i

# Assay outcomes deposited in PubChem BioAssay by Johns Hopkins Ion Channel Center.
